# Assay results taken from ChEMBL document CHEMBL4396897, “Potent 5-Cyano-6-phenyl-pyrimidin-Based Derivatives Targeting DCN1-UBE2M Interaction” (J Med Chem, 2019).
# Calls of active or inactive are those of the source. The rule behind the calls is not given here.
# Experiments:
# [1] = target: T1, NEDD8-activating enzyme E1 catalytic subunit (Homo sapiens) (UniProt Q8TBC4); test: Inhibition of NEDD8-activating enzyme E1C (unknown origin) assessed as effect on NEDD8/UBE2M complex formation up to 100 uM pre-incubated for 10 mins followed by Mg-ATP addition after 60 mins by SDS-PAGE analysis
# T1 sequence (whole entry): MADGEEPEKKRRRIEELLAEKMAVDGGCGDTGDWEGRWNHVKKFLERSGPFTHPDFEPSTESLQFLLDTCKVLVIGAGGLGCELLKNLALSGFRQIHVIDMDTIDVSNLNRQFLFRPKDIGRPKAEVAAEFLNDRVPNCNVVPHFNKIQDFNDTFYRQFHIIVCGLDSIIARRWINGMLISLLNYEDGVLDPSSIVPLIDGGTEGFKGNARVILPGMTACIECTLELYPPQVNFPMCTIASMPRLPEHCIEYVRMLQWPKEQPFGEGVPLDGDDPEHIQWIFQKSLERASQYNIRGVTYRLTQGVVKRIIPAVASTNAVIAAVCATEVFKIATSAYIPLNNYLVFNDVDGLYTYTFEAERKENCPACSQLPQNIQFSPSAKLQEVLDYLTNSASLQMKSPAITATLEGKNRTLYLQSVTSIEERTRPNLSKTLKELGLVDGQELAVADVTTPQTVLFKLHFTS
# Outline: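 Cell-free NEDD8~UBE2M formation: NEDD8 E1 mixed with NEDD8, UBE2M and compound (10 and 20µM reference inhibitor, or 1, 10 and 100µM test compound) in reaction buffer, 10 min at room temperature. Started with Mg-ATP, incubated 60 min at 37°C, then 1mM DTT and non-reducing loading buffer added. Resolved on 12% SDS-PAGE.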
# PC-9 [2] = test: Induction of apoptosis in human PC9 cells after 48 hrs by Annexin V-FITC/propidium iodide staining based flow cytometry; format: functional, cell-based
# Outline: (§1)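 PC9 cells seeded in 6-well plates (1~2×10^6 cells/mL), incubated overnight, then exposed to 0, 2.5, 5 or 10µM compound for 48h. Harvested cells stained with Annexin-V-FITC/PI for 30 min and analysed by flow cytometry. Three individual experiments; means ± SD.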
# DCN1-like protein 1 [3] = target: T2, DCN1-like protein 1 (Homo sapiens, UniProt Q96GG9); test: Binding affinity to N-terminal GST tagged recombinant human DCN1 (58 to 259 residues) expressed in Escherichia coli BL21(DE3) assessed as reduction in DCN1-FAM-labelled N-terminal acetylated UBE2M (1 to 21 residues) protein-protein interaction after 30 mins by HTRF assay
# Target sequence in this assay (Q96GG9 whole entry, the tested form may be a part): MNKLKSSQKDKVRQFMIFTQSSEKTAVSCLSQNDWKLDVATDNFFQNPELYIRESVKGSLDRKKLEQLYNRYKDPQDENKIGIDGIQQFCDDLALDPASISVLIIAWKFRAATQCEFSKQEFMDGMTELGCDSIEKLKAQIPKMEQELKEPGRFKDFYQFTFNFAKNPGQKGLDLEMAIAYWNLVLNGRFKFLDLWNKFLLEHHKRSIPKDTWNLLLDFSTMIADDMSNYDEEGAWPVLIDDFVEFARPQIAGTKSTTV
# A549 [4] = test: Induction of apoptosis in human A549 cells assessed as late apoptotic cells at 2.5 uM after 48 hrs by Annexin V-FITC/propidium iodide staining based flow cytometry (reference value: 2.61%); format: functional
# PC-9 [5] = test: Induction of apoptosis in human PC9 cells assessed as viable cells at 2.5 uM after 48 hrs by Annexin V-FITC/propidium iodide staining based flow cytometry (reference value: 95.7%); format: functional; details: PC-9, 48 h, read-out: Activity; outline: as §1
# NCI-H1975 [6] = test: Induction of apoptosis in human NCI-NCI-H1975 cells assessed as late apoptotic cells at 2.5 uM after 48 hrs by Annexin V-FITC/propidium iodide staining based flow cytometry (reference value: 0.46%); format: functional
# PC-9 [7] = test: Induction of apoptosis in human PC9 cells assessed as viable cells at 10 uM after 48 hrs by Annexin V-FITC/propidium iodide staining based flow cytometry (reference value: 95.7%); format: functional; details: PC-9, 48 h, read-out: Activity; outline: as §1
# PC-9 [8] = test: Induction of apoptosis in human PC9 cells assessed as necrotic cells at 10 uM after 48 hrs by Annexin V-FITC/propidium iodide staining based flow cytometry (reference value: 1.34%); format: functional; outline: as §1
# NCI-H1975 [9] = test: Induction of apoptosis in human NCI-NCI-H1975 cells assessed as viable cells at 10 uM after 48 hrs by Annexin V-FITC/propidium iodide staining based flow cytometry (reference value: 96.1%); format: functional; details: NCI-H1975, 48 h, read-out: Activity
# PC-9 [10] = test: Inhibition of colony formation in human PC9 cells after 7 days by crystal violet staining based microscopic analysis; format: functional, cell-based
# Outline: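 H1975, PC9 and A549 cells seeded at 1×10^3 cells per well and cultured overnight, then given fresh medium with compound at 0, 0.625, 1.25, 2.5, 5 or 10μM for 7 days. Cells fixed, stained with 0.1% crystal violet and imaged by microscopy; dye then dissolved and read on a plate reader. Three experiments; means ± SD.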
# A549 [11] = test: Induction of apoptosis in human A549 cells assessed as necrotic cells at 2.5 uM after 48 hrs by Annexin V-FITC/propidium iodide staining based flow cytometry (reference value: 0.88%); format: functional
# PC-9 [12] = test: Induction of apoptosis in human PC9 cells assessed as late apoptotic cells at 10 uM after 48 hrs by Annexin V-FITC/propidium iodide staining based flow cytometry (reference value: 1.57%); format: functional
# NCI-H1975 [13] = test: Antiproliferative activity against human NCI-NCI-H1975 by MTT assay; format: functional, cell-based; details: TDE = time-dependent effect
# NCI-H1975 [14] = test: Effect on HO-1 accumulation in human […] cells transfected with DCN1 siRNA3 by densitometric method; format: functional, cell-based
# Outline: (§2)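 H1975 or PC9 cells seeded in 6-well plates for 16-24h, transfected with DCN1 siRNA#3 by lipofection, with or without compound, and collected three days later. Western blot for Cullin3, DCN1, NRF2, HO-1 and NQO1, with densitometry normalized to GAPDH. Three individual experiments, means ± SD.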
# DCN1-like protein 1 [15] = target: T2, DCN1-like protein 1; test: Binding affinity to N-terminal His6-tagged recombinant human DCN1 expressed in Escherichia coli BL21-AI assessed as reduction in DCN1-FAM-labelled N-terminal acetylated UBE2M (1 to 12 residues) protein-protein interaction after 30 mins by fluorescence polarization competitive binding assay
# Target sequence in this assay (Q96GG9 whole entry, the tested form may be a part): as above
# NCI-H1975 [16] = test: Induction of apoptosis in human NCI-NCI-H1975 cells assessed as early apoptotic cells at 10 uM after 48 hrs by Annexin V-FITC/propidium iodide staining based flow cytometry (reference value: 2.47%); format: functional
# A549 [17] = test: Induction of apoptosis in human A549 cells assessed as necrotic cells at 10 uM after 48 hrs by Annexin V-FITC/propidium iodide staining based flow cytometry (reference value: 0.88%); format: functional
# PC-9 [18] = test: Effect on NRF2 accumulation in human PC9 cells transfected with DCN1 siRNA3 by densitometric method; format: functional, cell-based; outline: as §2
# DCN1-like protein 1 [19] = target: T2, DCN1-like protein 1
# Target sequence in this assay (Q96GG9 whole entry, looked up, the tested form may be a part): as the sequence (Q96GG9 whole entry, the tested form may be a part) above
# NCI-H1975 [20] = test: Induction of apoptosis in human NCI-NCI-H1975 cells assessed as late apoptotic cells at 5 uM after 48 hrs by Annexin V-FITC/propidium iodide staining based flow cytometry (reference value: 0.46%); format: functional
# PC-9 [21] = test: Effect on Cullin3 neddylation in human PC9 cells transfected with DCN1 siRNA3 by densitometric method; format: functional, cell-based; outline: as §2
# NCI-H1975 [22] = test: Induction of apoptosis in human NCI-NCI-H1975 cells assessed as early apoptotic cells at 2.5 uM after 48 hrs by Annexin V-FITC/propidium iodide staining based flow cytometry (reference value: 2.47%); format: functional
compound,measurement,setting,value
C#CCSc1nc(Sc2nccs2)c(C#N)c(-c2ccc(C)cc2)n1,inhibition,[1],inactive
same,Activity,PC-9 [2],Dose-dependent effect
same,IC50,DCN1-like protein 1 [3],15.7 nM
same,Ki,DCN1-like protein 1 [3],13.7 nM
same,Activity,A549 [4],10.3%
same,viability at 2.5 µM,PC-9 [5],69.3%
same,Activity,NCI-H1975 [6],9.13%
same,viability at 10 µM,PC-9 [7],23.4%
same,Activity,PC-9 [8],17.4%
same,viability at 10 µM,NCI-H1975 [9],17.1%
same,inhibition,PC-9 [10],Dose-dependent effect
same,Activity,A549 [11],1.22%
same,Activity,PC-9 [12],57.2%
same,Activity,NCI-H1975 [13],Tde
same,Activity,NCI-H1975 [14],inactive
same,IC50,DCN1-like protein 1 [15],26.9 nM
same,Ki,DCN1-like protein 1 [15],20.8 nM
same,Activity,NCI-H1975 [16],33.2%
same,Activity,A549 [17],0.72%
same,Activity,PC-9 [18],inactive
same,ΔTm,DCN1-like protein 1 [19],7 °C
same,Activity,NCI-H1975 [20],29%
same,Activity,PC-9 [21],inactive
same,Activity,NCI-H1975 [22],9.47%
